{"source": "ChEMBL document CHEMBL3259628", "about": "“Discovery of novel 2-((pyridin-3-yloxy)methyl)piperazines as α7 nicotinic acetylcholine receptor modulators for the treatment of inflammatory disorders” (J Med Chem, 2014)", "key": {"[1]": {"target": "Neuronal acetylcholine receptor subunit alpha-7 (Rattus norvegicus, UniProt Q05941)", "sequence (Q05941 whole entry)": "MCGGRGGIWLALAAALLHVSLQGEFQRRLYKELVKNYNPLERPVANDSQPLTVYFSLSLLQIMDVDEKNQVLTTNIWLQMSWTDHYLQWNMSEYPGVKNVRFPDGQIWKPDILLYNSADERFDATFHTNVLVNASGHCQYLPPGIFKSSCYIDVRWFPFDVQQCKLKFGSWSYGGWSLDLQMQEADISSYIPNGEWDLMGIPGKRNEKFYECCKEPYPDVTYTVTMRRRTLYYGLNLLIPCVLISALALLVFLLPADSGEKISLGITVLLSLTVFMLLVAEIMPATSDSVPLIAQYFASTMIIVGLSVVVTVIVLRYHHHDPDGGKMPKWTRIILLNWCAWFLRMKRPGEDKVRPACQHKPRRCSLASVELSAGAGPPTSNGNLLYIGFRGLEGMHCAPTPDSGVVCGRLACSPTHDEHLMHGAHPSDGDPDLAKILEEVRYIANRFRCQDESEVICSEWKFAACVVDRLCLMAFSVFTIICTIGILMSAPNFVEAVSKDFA", "assay": "Inhibition of biotinylated alpha-bungarotoxin binding to alpha7 nAChR in rat PC12 cells by FACS analysis", "format": "cell-based, PC-12", "summary_of_the_method": "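Rat PC12 cells in binding buffer (PBS, 1.0% FBS, 0.02% sodium azide), 0.1% DMSO; biotinylated α-bungarotoxin 10 nM final, 1 h at room temperature; nonspecific binding defined with 1.5 μM unlabeled toxin. After washing, phycoerythrin-streptavidin 1.0 μg/mL final, 15 min in the dark; read by FACS. Screened at 10 and 1 μM, then eight-point 3-fold dilution IC50; mean of two or more experiments.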"}, "[2]": {"target": "Acetylcholine receptor; alpha1/beta1/delta/gamma (Homo sapiens) (UniProt P02708+P07510+P11230+Q07001)", "assay": "Inhibition of alpha1beta1gammadelta nAChR (unknown origin) at 10 uM", "format": "protein-complex assay", "summary_of_the_method": "(§1)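 Receptor, ion channel and transporter binding panel run at Cerep in duplicate. Percent inhibition measured at 10 μM compound.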"}, "[3]": {"target": "T1, 5-hydroxytryptamine receptor 3A (Homo sapiens) (UniProt P46098)", "T1 sequence (whole entry)": "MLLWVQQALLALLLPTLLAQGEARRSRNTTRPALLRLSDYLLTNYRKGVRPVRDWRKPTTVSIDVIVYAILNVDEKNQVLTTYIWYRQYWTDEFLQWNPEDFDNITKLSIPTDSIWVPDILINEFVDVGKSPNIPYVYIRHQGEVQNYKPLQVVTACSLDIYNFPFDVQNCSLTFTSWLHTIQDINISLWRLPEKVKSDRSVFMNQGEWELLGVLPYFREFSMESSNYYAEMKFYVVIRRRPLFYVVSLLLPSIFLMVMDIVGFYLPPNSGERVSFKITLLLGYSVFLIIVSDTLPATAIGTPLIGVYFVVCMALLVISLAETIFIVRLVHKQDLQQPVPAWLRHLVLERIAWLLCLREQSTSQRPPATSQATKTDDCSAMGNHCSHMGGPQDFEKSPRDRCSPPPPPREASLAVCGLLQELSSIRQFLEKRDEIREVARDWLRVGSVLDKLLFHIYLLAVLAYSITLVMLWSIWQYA", "assay": "Inhibition of 5-HT3 receptor (unknown origin) at 10 uM", "summary_of_the_method": "as §1"}, "[4]": {"target": "hERG (KCNH2) (Homo sapiens, UniProt Q12809)", "sequence (Q12809 whole entry)": "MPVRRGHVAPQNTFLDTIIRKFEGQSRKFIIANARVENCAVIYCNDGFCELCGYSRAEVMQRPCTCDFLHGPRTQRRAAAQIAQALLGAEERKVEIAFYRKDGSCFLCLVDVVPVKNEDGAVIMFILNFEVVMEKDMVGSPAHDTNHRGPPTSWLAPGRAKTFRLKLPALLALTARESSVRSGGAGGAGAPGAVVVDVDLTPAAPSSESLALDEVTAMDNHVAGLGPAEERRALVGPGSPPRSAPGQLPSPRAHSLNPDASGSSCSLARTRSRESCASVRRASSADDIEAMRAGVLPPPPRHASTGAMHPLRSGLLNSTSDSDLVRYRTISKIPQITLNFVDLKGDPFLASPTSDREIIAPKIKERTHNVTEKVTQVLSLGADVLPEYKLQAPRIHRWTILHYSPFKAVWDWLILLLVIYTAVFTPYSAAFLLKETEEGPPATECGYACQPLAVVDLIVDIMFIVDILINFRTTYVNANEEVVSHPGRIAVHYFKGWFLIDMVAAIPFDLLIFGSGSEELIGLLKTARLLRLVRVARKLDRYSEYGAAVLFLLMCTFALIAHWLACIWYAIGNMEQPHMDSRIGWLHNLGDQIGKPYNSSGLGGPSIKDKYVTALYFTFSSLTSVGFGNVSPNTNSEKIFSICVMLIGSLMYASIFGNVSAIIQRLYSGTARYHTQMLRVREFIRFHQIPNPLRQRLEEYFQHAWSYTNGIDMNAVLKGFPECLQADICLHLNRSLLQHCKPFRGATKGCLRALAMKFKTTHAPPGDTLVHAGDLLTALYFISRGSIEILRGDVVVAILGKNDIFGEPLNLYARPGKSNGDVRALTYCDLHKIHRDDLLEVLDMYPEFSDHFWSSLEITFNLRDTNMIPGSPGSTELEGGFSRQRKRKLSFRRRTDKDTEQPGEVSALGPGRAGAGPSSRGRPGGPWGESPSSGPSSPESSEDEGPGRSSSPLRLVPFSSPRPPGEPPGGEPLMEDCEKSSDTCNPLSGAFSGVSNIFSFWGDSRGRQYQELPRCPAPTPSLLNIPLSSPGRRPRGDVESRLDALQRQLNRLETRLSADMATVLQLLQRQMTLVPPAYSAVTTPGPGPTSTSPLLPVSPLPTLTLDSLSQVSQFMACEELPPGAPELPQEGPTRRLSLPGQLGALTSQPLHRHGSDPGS", "assay": "Inhibition of human ERG at 1 uM by whole-cell voltage clamp assay"}, "[5]": {"target": "T2, CYP1A2 (Homo sapiens, UniProt P05177)", "T2 sequence (P05177 whole entry)": "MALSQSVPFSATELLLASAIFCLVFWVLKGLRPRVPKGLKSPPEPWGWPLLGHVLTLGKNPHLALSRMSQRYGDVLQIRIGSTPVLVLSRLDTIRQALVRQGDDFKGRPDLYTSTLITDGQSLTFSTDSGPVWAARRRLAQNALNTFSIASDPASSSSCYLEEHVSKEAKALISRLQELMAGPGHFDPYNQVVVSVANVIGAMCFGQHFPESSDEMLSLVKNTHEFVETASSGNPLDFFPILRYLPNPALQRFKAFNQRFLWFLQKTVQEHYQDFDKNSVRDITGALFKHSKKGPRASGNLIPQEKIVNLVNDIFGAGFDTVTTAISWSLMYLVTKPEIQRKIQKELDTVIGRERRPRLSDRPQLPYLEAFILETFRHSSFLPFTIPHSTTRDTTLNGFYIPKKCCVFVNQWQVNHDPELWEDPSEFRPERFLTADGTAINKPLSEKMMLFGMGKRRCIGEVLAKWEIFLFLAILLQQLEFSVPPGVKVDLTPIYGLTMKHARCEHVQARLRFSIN", "assay": "Inhibition of CYP1A2 (unknown origin) at 10 uM", "format": "ADME", "summary_of_the_method": "(§2)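 Each of five Cyp isoforms assayed with single probe substrates rather than a substrate cocktail. Run in duplicate at Cerep. IC50 lines come from a 5-concentration titration curve.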"}, "[6]": {"target": "CYP2C9 (Homo sapiens, UniProt P11712)", "sequence (P11712 whole entry)": "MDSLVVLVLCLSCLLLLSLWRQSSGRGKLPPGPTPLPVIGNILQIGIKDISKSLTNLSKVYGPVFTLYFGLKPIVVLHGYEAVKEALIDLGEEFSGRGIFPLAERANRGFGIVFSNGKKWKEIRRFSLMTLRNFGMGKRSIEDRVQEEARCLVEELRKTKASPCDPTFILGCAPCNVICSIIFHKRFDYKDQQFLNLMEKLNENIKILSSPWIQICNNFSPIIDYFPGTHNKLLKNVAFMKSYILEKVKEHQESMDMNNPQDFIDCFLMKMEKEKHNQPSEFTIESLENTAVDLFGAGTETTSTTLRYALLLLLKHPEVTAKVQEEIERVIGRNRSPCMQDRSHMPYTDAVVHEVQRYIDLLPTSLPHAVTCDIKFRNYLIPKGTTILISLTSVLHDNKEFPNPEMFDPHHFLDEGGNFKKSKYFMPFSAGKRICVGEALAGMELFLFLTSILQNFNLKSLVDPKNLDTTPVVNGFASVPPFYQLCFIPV", "assay": "Inhibition of CYP2C9 (unknown origin) at 10 uM", "format": "ADME", "summary_of_the_method": "as §2"}, "[7]": {"target": "CYP2C19 (Homo sapiens, UniProt P33261)", "sequence (P33261 whole entry)": "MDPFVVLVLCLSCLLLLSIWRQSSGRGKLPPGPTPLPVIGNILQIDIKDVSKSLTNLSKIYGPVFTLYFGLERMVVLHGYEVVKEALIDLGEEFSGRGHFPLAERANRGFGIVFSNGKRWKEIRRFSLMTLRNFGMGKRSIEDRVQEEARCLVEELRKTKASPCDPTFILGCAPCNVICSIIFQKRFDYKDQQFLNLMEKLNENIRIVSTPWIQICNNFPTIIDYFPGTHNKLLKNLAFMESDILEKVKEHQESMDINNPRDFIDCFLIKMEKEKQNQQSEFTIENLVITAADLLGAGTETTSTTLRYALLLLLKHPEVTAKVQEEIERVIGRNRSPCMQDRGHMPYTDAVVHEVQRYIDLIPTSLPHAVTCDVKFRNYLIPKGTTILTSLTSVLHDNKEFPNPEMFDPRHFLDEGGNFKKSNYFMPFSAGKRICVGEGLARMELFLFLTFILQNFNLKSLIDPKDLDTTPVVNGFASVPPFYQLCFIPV", "assay": "Inhibition of CYP2C19 (unknown origin) at 10 uM", "format": "ADME", "summary_of_the_method": "as §2"}, "[8]": {"target": "CYP2D6 (Homo sapiens, UniProt P10635)", "sequence (P10635 whole entry)": "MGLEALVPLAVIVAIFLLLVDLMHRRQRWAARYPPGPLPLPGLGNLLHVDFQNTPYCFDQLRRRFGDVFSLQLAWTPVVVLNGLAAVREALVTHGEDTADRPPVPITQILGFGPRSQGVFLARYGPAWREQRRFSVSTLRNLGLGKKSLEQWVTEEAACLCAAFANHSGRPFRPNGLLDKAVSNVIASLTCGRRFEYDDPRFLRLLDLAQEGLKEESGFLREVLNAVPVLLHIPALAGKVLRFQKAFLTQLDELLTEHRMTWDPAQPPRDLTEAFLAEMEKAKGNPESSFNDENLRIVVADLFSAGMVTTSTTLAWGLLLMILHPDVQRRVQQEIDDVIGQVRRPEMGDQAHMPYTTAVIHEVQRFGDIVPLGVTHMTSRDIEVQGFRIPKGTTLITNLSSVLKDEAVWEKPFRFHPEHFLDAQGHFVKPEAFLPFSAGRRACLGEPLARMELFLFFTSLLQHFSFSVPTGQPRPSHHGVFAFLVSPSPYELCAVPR", "assay": "Inhibition of CYP2D6 (unknown origin) at 10 uM", "format": "ADME", "summary_of_the_method": "as §2"}, "[9]": {"target": "CYP3A4 (Homo sapiens, UniProt P08684)", "sequence (P08684 whole entry)": "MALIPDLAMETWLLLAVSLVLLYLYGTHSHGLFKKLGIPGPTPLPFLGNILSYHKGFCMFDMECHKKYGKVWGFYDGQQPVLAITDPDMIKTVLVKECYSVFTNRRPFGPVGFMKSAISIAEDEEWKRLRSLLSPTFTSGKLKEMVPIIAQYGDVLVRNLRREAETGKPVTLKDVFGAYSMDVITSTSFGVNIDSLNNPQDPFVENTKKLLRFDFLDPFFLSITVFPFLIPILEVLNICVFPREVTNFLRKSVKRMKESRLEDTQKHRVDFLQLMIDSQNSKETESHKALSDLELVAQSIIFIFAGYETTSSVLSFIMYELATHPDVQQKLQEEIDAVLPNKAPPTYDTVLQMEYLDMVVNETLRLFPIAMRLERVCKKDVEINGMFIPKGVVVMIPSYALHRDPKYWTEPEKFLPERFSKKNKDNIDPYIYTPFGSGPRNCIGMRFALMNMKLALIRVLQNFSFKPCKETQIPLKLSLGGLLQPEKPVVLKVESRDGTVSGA", "assay": "Inhibition of CYP3A4 (unknown origin) at 10 uM", "format": "ADME", "summary_of_the_method": "as §2"}, "[10]": {"target": "Neuronal acetylcholine receptor; alpha4/beta2 (Homo sapiens, UniProt P17787+P43681)", "assay": "Inhibition of human alpha4beta2 nAChR at 10 uM by binding assay"}}, "note": "pIC50: −log10 of the molar value.", "data": [{"smiles": "CC(C)c1ccc(NC(=O)N2CCNCC2COc2cccnc2)cc1", "note": "(racemic)", "values": [{"measurement": "pIC50", "setting": "[1]", "result": 6.55}]}, {"smiles": "c1cncc(OC[C@@H]2CNCCN2c2nc3ncccc3o2)c1", "values": [{"measurement": "pIC50", "setting": "[1]", "result": 5.80}]}, {"smiles": "O=C(Nc1ccc(-c2ccccc2)cc1)N1CCNCC1COc1cccnc1", "note": "(racemic)", "values": [{"measurement": "pIC50", "setting": "[1]", "result": 7.89}]}, {"smiles": "O=C(Nc1ccc(C(F)(F)F)cc1)N1CCNCC1COc1cccnc1", "note": "(racemic)", "values": [{"measurement": "pIC50", "setting": "[1]", "result": 6.66}]}, {"smiles": "Clc1cnc2nc(N3CCNCC3COc3cccnc3)sc2c1", "note": "(racemic)", "values": [{"measurement": "pIC50", "setting": "[1]", "result": 8.40}]}, {"smiles": "Fc1cc(F)c2nc(N3CCNCC3COc3cccnc3)sc2c1", "note": "(racemic)", "values": [{"measurement": "pIC50", "setting": "[1]", "result": 7.72}, {"measurement": "inhibition", "setting": "[2]", "result": 12, "unit": "%"}, {"measurement": "inhibition", "setting": "[3]", "result": 91, "unit": "%"}, {"measurement": "inhibition at 1 µM", "setting": "[4]", "result": 36, "unit": "%"}, {"measurement": "inhibition at 10 µM", "setting": "[5]", "result": 67, "unit": "%"}, {"measurement": "inhibition at 10 µM", "setting": "[6]", "result": 26, "unit": "%"}, {"measurement": "inhibition at 10 µM", "setting": "[7]", "result": 70, "unit": "%"}, {"measurement": "inhibition at 10 µM", "setting": "[8]", "result": 72, "unit": "%"}, {"measurement": "inhibition at 10 µM", "setting": "[9]", "result": 83, "unit": "%"}, {"measurement": "inhibition", "setting": "[10]", "result": 45, "unit": "%"}]}, {"smiles": "O=C(c1ccccc1)N1CCNCC1COc1cccnc1", "note": "(racemic)", "values": [{"measurement": "pIC50", "setting": "[1]", "result": 5.97}]}, {"smiles": "COc1ccc2nc(N3CCNCC3COc3cccnc3)sc2c1", "note": "(racemic)", "values": [{"measurement": "pIC50", "setting": "[1]", "result": 7.10}]}, {"smiles": "O=C(Oc1ccc(Cl)cc1)N1CCNCC1COc1cccnc1", "note": "(racemic)", "values": [{"measurement": "pIC50", "setting": "[1]", "result": 8.02}]}, {"smiles": "COc1ccc2nc(N3CCNCC3COc3cccnc3)oc2c1", "note": "(racemic)", "values": [{"measurement": "pIC50", "setting": "[1]", "result": 7.66}]}, {"smiles": "COc1ccc2nc(N3CCNC[C@@H]3COc3cccnc3)sc2c1", "values": [{"measurement": "pIC50", "setting": "[1]", "result": 7.34}, {"measurement": "inhibition", "setting": "[2]", "result": 9, "unit": "%"}, {"measurement": "inhibition", "setting": "[3]", "result": 99, "unit": "%"}, {"measurement": "inhibition at 1 µM", "setting": "[4]", "result": 36, "unit": "%"}, {"measurement": "inhibition at 10 µM", "setting": "[5]", "result": 63, "unit": "%"}, {"measurement": "inhibition at 10 µM", "setting": "[6]", "result": 33, "unit": "%"}, {"measurement": "inhibition at 10 µM", "setting": "[7]", "result": 78, "unit": "%"}, {"measurement": "inhibition at 10 µM", "setting": "[8]", "result": 50, "unit": "%"}, {"measurement": "inhibition at 10 µM", "setting": "[9]", "result": 49, "unit": "%"}, {"measurement": "inhibition", "setting": "[10]", "result": 83, "unit": "%"}]}, {"smiles": "O=C(c1ccc(Cl)cc1)N1CCNCC1COc1cccnc1", "note": "(racemic)", "values": [{"measurement": "pIC50", "setting": "[1]", "result": 5.21}]}, {"smiles": "COc1ccc2oc(N3CCNCC3COc3cccnc3)nc2c1", "note": "(racemic)", "values": [{"measurement": "pIC50", "setting": "[1]", "result": 7.15}]}, {"smiles": "O=C(Nc1cccc(Cl)c1)N1CCNCC1COc1cccnc1", "note": "(racemic)", "values": [{"measurement": "pIC50", "setting": "[1]", "result": 6.68}]}, {"smiles": "Cc1cc(NC(=O)N2CCNCC2COc2cccnc2)ccc1Br", "note": "(racemic)", "values": [{"measurement": "pIC50", "setting": "[1]", "result": 7.85}, {"measurement": "inhibition", "setting": "[2]", "result": 23, "unit": "%"}, {"measurement": "inhibition", "setting": "[3]", "result": 80, "unit": "%"}, {"measurement": "inhibition at 1 µM", "setting": "[4]", "result": 27, "unit": "%"}, {"measurement": "inhibition at 10 µM", "setting": "[5]", "result": 48, "unit": "%"}, {"measurement": "inhibition at 10 µM", "setting": "[6]", "result": 21, "unit": "%"}, {"measurement": "inhibition at 10 µM", "setting": "[7]", "result": 51, "unit": "%"}, {"measurement": "inhibition at 10 µM", "setting": "[8]", "result": 85, "unit": "%"}, {"measurement": "inhibition at 10 µM", "setting": "[9]", "result": 80, "unit": "%"}, {"measurement": "inhibition", "setting": "[10]", "result": 15, "unit": "%"}]}, {"smiles": "O=C(Nc1ccc(Cl)cc1)N1CCNCC1COc1cccnc1", "note": "(racemic)", "values": [{"measurement": "pIC50", "setting": "[1]", "result": 7.15}]}, {"smiles": "O=C(Nc1ccc2c(c1)CCO2)N1CCNCC1COc1cccnc1", "note": "(racemic)", "values": [{"measurement": "pIC50", "setting": "[1]", "result": 6.20}]}, {"smiles": "FC(F)(F)Oc1ccc2nc(N3CCNCC3COc3cccnc3)sc2c1", "note": "(racemic)", "values": [{"measurement": "pIC50", "setting": "[1]", "result": 6.57}]}, {"smiles": "COc1ccc(NC(=O)N2CCNCC2COc2cccnc2)c(OC)c1", "note": "(racemic)", "values": [{"measurement": "pIC50", "setting": "[1]", "result": 7.10}]}, {"smiles": "COc1cccc(NC(=O)N2CCNCC2COc2cccnc2)c1", "note": "(racemic)", "values": [{"measurement": "pIC50", "setting": "[1]", "result": 6.47}]}, {"smiles": "c1cncc(OCC2CNCCN2c2nc3ncccc3s2)c1", "note": "(racemic)", "values": [{"measurement": "pIC50", "setting": "[1]", "result": 7.49}]}, {"smiles": "COc1ccc(OC(=O)N2CCNCC2COc2cccnc2)cc1", "note": "(racemic)", "values": [{"measurement": "pIC50", "setting": "[1]", "result": 7.96}, {"measurement": "inhibition", "setting": "[2]", "result": 2, "unit": "%"}, {"measurement": "inhibition", "setting": "[3]", "result": 39, "unit": "%"}, {"measurement": "inhibition", "setting": "[10]", "result": 90, "unit": "%"}]}, {"smiles": "Cc1ccc(NC(=O)N2CCNCC2COc2cccnc2)cc1", "note": "(racemic)", "values": [{"measurement": "pIC50", "setting": "[1]", "result": 7.13}]}, {"smiles": "Brc1ccc2oc(N3CCNC[C@@H]3COc3cccnc3)nc2c1", "values": [{"measurement": "pIC50", "setting": "[1]", "result": 7.17}, {"measurement": "inhibition", "setting": "[2]", "result": -3, "unit": "%"}, {"measurement": "inhibition", "setting": "[3]", "result": 100, "unit": "%"}, {"measurement": "inhibition", "setting": "[10]", "result": 96, "unit": "%"}]}, {"smiles": "Brc1ccc2oc(N3CCNCC3COc3cccnc3)nc2c1", "note": "(racemic)", "values": [{"measurement": "pIC50", "setting": "[1]", "result": 7.12}]}]}
